Assay [1] is filed under the species Mus musculus. Nature of the assay: Antiproliferative activity against mouse AXL-positive Breast cancer cells after 5 days by PrestoBlue assay. It counts as functional. The method, boiled down: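 Cell proliferation: AXL+ cells were exposed to 8-point half-log dilutions (0.03–100 μM). Viability was read with PrestoBlue reagent on day 5.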
Assay [2] has as its target RAC-alpha serine/threonine-protein kinase (Homo sapiens, UniProt P31749). Nature of the assay: Inhibition of AKT (unknown origin) using poly [Glu, Try] 4:1 as substrate in presence of [gamma-33P]ATP. The method, boiled down: (§1)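 Radiometric assay on recombinant kinase: ³³P incorporation into the kinase substrate was measured and activity was expressed relative to a DMSO control.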

Assay [3] has as its target T1, Aurora kinase A (Homo sapiens, UniProt O14965).
T1 sequence (O14965 whole entry): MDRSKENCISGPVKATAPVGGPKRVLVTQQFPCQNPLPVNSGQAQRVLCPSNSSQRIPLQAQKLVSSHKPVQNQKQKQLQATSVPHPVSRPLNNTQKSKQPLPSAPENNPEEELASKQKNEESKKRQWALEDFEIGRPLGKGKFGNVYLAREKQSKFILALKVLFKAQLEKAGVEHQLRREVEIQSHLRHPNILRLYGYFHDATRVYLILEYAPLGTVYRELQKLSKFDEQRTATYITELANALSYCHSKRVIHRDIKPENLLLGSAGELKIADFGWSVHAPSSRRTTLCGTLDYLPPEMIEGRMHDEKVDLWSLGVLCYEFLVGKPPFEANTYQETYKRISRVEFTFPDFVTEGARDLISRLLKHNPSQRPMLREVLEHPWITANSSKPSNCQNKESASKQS
In words: Inhibition of human partial length Aurora A (E122 to K401 residues) expressed in mammalian expression system using poly [Glu, Try] 4:1 as substrate in presence of [gamma-33P]ATP. In outline: as §1

For assay [4], the target named is Mast/stem cell growth factor receptor Kit (Homo sapiens, UniProt P10721). In words: Inhibition of wild-type human partial length KIT (I571 to D952 residues) expressed in bacterial expression system using poly [Glu, Try] 4:1 as substrate in presence of [gamma-33P]ATP. In outline: as §1
Chain of Mast/stem cell growth factor receptor Kit (P10721 whole entry, the tested form may be a part): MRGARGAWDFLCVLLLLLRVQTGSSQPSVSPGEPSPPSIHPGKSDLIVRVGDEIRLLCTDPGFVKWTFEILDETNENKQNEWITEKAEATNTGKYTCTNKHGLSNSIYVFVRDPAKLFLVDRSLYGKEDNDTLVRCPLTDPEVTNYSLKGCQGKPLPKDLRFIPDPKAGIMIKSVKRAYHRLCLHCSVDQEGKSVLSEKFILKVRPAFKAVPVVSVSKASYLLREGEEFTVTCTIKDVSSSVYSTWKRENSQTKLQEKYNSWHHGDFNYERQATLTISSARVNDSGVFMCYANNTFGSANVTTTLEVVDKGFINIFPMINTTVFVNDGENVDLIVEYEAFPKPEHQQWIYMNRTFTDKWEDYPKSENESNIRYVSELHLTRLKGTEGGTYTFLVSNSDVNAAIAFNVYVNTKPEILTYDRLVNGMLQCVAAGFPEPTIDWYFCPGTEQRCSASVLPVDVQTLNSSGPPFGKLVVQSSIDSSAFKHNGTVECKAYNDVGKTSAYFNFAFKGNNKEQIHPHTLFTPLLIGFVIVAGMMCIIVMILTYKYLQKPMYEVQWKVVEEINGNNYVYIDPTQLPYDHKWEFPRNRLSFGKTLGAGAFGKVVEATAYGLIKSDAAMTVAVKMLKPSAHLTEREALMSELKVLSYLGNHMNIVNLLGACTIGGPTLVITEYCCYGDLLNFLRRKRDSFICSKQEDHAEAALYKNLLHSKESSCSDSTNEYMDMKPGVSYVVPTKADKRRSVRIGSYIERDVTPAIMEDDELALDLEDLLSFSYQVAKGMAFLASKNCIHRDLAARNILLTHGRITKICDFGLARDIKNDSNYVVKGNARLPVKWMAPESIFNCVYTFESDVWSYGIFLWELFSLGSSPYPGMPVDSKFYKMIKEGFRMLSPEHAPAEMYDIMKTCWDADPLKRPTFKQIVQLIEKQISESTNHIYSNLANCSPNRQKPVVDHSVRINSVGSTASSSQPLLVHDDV
In assay [5] the target is Hepatocyte growth factor receptor (Homo sapiens, UniProt P08581). Nature of the assay: Inhibition of wild-type human partial length MET (D1010 to S1367 residues) expressed in bacterial expression system using poly [Glu, Try] 4:1 as substrate in presence of [gamma-33P]ATP. In outline: as §1
Chain of Hepatocyte growth factor receptor (P08581 whole entry, the tested form may be a part): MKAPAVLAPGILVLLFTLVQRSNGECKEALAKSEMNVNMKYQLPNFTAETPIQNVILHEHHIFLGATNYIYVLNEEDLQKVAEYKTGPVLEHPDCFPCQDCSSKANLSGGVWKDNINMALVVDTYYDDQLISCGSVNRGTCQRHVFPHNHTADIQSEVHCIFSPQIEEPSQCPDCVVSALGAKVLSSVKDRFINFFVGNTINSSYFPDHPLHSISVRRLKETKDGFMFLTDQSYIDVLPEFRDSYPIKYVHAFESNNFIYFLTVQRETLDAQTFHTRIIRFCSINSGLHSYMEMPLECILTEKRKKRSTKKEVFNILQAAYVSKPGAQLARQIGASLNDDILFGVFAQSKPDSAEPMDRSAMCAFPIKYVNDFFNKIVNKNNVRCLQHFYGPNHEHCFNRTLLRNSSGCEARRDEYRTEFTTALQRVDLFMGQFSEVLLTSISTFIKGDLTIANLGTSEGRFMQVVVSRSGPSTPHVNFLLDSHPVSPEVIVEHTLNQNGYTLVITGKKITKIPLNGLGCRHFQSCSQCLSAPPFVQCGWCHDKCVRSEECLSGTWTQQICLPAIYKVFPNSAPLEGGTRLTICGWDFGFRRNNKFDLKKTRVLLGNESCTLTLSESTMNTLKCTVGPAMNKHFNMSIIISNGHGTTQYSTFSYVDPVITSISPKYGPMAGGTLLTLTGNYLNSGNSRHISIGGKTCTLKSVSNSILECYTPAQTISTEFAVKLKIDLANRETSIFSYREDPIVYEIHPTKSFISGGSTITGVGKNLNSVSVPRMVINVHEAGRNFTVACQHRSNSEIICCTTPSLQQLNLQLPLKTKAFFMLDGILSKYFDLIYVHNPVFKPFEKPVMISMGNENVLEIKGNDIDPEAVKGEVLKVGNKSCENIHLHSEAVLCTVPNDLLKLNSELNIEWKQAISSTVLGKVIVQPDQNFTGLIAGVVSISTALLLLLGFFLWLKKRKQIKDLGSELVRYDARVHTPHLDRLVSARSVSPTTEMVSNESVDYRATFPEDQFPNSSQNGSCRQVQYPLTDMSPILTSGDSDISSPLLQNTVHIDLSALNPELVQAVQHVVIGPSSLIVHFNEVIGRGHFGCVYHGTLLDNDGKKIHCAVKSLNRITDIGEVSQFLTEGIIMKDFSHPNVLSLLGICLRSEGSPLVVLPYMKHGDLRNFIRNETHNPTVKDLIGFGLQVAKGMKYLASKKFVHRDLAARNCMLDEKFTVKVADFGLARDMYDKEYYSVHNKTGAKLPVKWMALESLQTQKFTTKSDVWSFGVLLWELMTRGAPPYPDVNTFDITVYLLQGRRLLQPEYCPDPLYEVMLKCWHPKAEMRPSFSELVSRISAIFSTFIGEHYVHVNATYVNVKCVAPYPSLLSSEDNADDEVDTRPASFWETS
Assay [6] concerns the target Proto-oncogene tyrosine-protein kinase Src (Homo sapiens, UniProt P12931). In words: Inhibition of wild-type human partial length SRC (L240 to L536 residues) expressed in bacterial expression system using poly [Glu, Try] 4:1 as substrate in presence of [gamma-33P]ATP.
In assay [7] the target is Vascular endothelial growth factor receptor 2 (Homo sapiens, UniProt P35968). In words: Inhibition of wild-type human partial length VEGFR2 (R787 to P1253 residues) expressed in mammalian expression system using poly [Glu, Try] 4:1 as substrate in presence of [gamma-33P]ATP.
Chain of Vascular endothelial growth factor receptor 2 (P35968 whole entry, the tested form may be a part): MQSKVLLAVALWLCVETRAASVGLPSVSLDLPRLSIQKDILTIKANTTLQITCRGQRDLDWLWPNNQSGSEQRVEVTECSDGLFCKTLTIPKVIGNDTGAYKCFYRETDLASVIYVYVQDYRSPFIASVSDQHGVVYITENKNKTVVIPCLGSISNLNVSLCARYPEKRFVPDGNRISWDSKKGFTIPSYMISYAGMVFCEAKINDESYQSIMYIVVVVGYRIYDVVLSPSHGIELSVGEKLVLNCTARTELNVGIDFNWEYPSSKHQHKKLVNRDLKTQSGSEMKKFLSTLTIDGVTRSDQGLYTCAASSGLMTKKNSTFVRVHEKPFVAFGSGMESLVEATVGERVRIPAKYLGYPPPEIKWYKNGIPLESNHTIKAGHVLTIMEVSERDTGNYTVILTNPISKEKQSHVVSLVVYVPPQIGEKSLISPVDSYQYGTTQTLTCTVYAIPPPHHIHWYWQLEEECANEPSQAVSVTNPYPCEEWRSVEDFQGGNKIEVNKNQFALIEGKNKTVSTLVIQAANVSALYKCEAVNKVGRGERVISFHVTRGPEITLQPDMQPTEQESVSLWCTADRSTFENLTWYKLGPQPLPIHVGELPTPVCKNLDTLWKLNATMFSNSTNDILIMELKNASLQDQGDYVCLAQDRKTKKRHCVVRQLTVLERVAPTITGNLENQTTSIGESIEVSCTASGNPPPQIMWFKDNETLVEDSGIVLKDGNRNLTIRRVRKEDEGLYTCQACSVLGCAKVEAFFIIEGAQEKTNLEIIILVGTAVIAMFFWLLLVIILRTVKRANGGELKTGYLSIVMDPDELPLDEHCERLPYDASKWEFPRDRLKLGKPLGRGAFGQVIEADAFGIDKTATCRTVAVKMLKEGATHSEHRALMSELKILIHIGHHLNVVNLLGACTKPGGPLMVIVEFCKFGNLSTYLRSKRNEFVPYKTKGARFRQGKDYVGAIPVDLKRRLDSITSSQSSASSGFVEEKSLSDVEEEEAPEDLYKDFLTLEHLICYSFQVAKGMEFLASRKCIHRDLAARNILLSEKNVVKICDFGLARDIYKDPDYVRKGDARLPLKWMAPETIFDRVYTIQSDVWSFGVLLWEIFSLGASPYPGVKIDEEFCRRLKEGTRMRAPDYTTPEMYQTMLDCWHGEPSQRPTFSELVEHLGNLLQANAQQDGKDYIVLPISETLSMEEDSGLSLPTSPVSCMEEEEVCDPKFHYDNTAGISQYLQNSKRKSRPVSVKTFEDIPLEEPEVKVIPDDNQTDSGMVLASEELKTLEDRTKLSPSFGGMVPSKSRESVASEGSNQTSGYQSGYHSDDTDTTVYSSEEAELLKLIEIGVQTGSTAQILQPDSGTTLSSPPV
For assay [8], the target named is Serine/threonine-protein kinase mTOR (Homo sapiens, UniProt P42345). Nature of the assay: Inhibition of wild-type human partial length MTOR (L1382 to W2549 residues) expressed in mammalian expression system using poly [Glu, Try] 4:1 as substrate in presence of [gamma-33P]ATP. In outline: as §1
Assay [9] deals with T2, Tyrosine-protein kinase receptor TYRO3 (Homo sapiens, UniProt Q06418).
T2 sequence (Q06418 whole entry): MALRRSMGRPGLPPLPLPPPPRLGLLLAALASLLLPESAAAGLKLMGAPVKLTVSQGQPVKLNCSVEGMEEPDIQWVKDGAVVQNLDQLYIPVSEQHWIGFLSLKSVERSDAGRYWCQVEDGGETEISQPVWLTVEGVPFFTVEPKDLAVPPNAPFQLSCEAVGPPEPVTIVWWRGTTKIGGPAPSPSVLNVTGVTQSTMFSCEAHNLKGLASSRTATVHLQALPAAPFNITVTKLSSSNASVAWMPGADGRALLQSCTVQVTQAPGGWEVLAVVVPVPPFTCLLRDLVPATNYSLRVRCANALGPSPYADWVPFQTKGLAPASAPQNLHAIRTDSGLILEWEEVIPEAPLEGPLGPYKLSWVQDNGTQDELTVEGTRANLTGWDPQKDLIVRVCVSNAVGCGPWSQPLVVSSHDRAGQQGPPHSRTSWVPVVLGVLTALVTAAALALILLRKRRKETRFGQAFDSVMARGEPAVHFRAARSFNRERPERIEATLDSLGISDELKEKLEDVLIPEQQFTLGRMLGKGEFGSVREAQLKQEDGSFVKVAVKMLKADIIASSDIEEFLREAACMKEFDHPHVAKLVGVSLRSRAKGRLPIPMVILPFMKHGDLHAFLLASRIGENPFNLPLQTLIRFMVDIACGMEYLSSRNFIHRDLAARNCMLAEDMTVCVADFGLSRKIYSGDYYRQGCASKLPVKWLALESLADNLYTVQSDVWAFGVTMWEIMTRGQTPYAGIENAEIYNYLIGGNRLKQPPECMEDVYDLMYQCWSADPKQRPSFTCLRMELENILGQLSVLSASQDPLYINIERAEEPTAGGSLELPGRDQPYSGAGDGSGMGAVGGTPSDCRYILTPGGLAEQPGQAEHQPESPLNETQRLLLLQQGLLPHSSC
In words: Inhibition of wild-type human partial length TYRO3 (S497 to T814 residues) expressed in bacterial expression system using poly [Glu, Try] 4:1 as substrate in presence of [gamma-33P]ATP. The method, boiled down: as §1

Molecules are shown by their SMILES. The source made the active and inactive calls. The rule behind the calls is not given here.

One may read the IC50 as the concentration needed to halve the response being measured.

Chain of Proto-oncogene tyrosine-protein kinase Src (P12931 2-536 limits assumed): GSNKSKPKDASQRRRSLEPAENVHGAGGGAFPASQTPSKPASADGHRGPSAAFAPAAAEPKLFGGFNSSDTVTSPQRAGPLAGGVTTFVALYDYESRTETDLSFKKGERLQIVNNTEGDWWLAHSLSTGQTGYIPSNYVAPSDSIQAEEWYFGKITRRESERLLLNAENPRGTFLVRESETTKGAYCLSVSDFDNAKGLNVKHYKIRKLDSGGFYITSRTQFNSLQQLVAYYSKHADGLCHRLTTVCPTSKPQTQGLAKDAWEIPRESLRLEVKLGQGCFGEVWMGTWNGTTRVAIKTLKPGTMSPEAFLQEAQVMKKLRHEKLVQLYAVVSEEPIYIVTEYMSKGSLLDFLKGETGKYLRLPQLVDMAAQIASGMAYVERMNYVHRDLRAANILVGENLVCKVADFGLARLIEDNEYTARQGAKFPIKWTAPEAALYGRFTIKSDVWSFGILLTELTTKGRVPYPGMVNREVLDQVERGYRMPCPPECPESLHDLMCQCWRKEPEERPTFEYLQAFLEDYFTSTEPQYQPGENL
Chain of RAC-alpha serine/threonine-protein kinase (P31749 whole entry): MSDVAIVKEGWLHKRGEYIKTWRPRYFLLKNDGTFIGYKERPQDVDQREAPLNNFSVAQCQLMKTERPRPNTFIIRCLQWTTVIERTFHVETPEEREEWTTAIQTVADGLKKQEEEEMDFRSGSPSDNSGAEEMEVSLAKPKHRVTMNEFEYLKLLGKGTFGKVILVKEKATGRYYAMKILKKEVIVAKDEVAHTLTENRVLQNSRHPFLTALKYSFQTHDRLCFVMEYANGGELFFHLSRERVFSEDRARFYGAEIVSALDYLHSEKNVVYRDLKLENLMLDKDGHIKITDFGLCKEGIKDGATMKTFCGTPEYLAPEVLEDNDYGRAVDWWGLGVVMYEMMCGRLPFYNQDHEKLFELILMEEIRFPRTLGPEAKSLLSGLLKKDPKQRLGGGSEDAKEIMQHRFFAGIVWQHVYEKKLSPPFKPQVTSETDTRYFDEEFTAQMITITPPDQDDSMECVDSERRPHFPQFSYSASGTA

In the case of `CNc1ncc2c(-c3ccc(N4CCNCC4)nc3)nn(Cc3cn(-c4ccc(Cl)cc4)nn3)c2n1`, in assay [1], the outcome was inactive.
With `CNc1ncc2c(-c3ccc(N4CCNCC4)nc3)nn(Cc3cn(-c4ccccc4)nn3)c2n1`, the outcome in assay [1] was inactive.
On the same count and under the same terms, for `CNc1ccc(-c2nn(Cc3cn(Cc4ccccc4)nn3)c3nc(NC)ncc23)cn1` the value was “inactive”.
Consider `CNc1ncc2c(-c3ccc(N4CCNCC4)nc3)nn(Cc3cn(Cc4ccccc4)nn3)c2n1`, for which the result in assay [1] was Active. Also, the 50% inhibitory concentration (IC50) in [2] was above 10 µM; in [3] it was 1.8 µM; in assay [4] it was above 10 µM; in assay [5] it was above 10 µM; in [6], 1 µM; in [7], above 10 µM. The concentration for half-maximal inhibition (IC50) in assay [8] and in assay [9] was above 10 µM in each case.
As to `CNc1ncc2c(-c3cnc4[nH]ccc4c3)nn(Cc3cn(Cc4ccccc4)nn3)c2n1`, the result in [1] was inactive.
For `CNc1ncc2c(-c3ccc(N4CCNCC4)nc3)nn(Cc3cn(-c4ccc(OC)cc4)nn3)c2n1`, the result in [1] was inactive.
In the case of `CNc1ncc2c(-c3ccc(N4CCNCC4)nc3)nn(Cc3cn(C4CCCCC4O)nn3)c2n1` (stereo unspecified), the result in assay [1] was inactive.
Consider `CNc1ncc2c(-c3ccc(N4CCNCC4)nc3)nn(Cc3cn(C4CCCC4O)nn3)c2n1` (stereo unspecified), for which, in assay [1], the result was inactive.
